NALP3 yeast inh = NALP3 inhibition in yeast | Yeast reconstituted NLRP3/ASC/caspase-1, beta-gal luminescence, 24 h | 330,000 tested, 0.39% active | inhibition, % at 10 µM;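 active = inhibition of 50% or more; inactive = inhibition below 50%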;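 note: plate controls were induced DMSO wells for no effect and uninduced yeast grown without galactose for full effect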
ALR H2O2 inh = blocks human ALR sulfhydryl oxidase activity; purified ALR, DTT oxidation, H2O2 HRP-luminol luminescence; 290,000 tested, 3.8% active; inhibition, % (test concentration not listed);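 active = mean replicate inhibition above about 79%, with every replicate also reaching it, limit read from the data; inconclusive = only one of the two criteria met; inactive = mean below limit and not every replicate reaching it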
Arrestin-AP2 inh = human beta-arrestin and AP2 interaction inhibition; FITC-arrestin peptide / GST-AP2 beads, flow cytometry; AP2 beta2 appendage carries R879A mutation; inhibition, % at 10 µM; 340,000 tested, 0.31% active; AID 504490;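 active = inhibition above a set limit, near 3 SD of compounds lacking own fluorescence, cut at about 54% in these data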;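 note: plate controls were DMSO wells for no effect and 5 µM unlabelled arrestin peptide for full effect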
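System: GST-AP2 R879A bound to glutathione beads, E. coli-expressed. Also added: 50 nM FITC-arrestin peptide. Schedule: compound with beads 12 min RT, then probe 1 h RT. Signal: bead flow cytometry, FITC channel. Read-out basis: percent response.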
PolyA inhibitor = inhibitors of polyadenylation in S. cerevisiae | S. cerevisiae SKY197-pL101 polyadenylation reporter, beta-gal luminescence; efflux-impaired pdr1/pdr3 knockout yeast; score 100 = 6 SD above DMSO | AID 1875 | activity score, % at 12 µM | 300,000 tested, 0.02% active;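 active = lowest replicate activity score at least 50, where 100 means six control SD above control mean; inconclusive = lowest score under 50 but half or more replicates reach 50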;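 note: yeast exposed to compound for 9 h at 30 °C; higher score means more reporter readthrough which indicates perturbed polyadenylation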
NALP1 inh = NALP1 inhibition; S. cerevisiae NALP1/ASC/caspase-1 growth, X-gal OD620, 72 h; inhibition, % at 10 µM; 280,000 tested, 0.61% active; in the data active = inhibition mostly above about 24%, no sharp cut-off; inactive = mostly below about 32%
Pemphigus Ab inh = human desmoglein-3 autoantibody binding inhibition; P32926; DSG3-coupled beads, scFv-anti-DSG3-GFP binding, flow cytometry; active compounds read low; binding (percent of control), % at 10 µM; 310,000 tested, 0.48% active;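 active = binding more than 3 SD below its plate's average and above zero; inconclusive = below that plate limit but binding exactly zero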;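 note: hits lower antibody fragment binding to DSG3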
Active calls of the source: *; ? = inconclusive; · = no result shown. Rows were chosen to be rich in hits. Some 4.6% of all compounds tested hit in one or more screens of this group.

SMILES	NALP3 yeast inh	ALR H2O2 inh	Arrestin-AP2 inh	PolyA inhibitor	NALP1 inh	Pemphigus Ab inh
O=C(CCC(=O)c1ccc[nH]1)c1ccc(Cl)cc1	9	·	-6	-12	27*	85
O=C(NCC(c1ccco1)N1CCN(c2ccc(F)cc2)CC1)C(=O)NC1CC1 (stereo not given)	6	6	25	-7	·	105
Cc1csc(NC(=O)CSc2nnc(-c3cc(C)on3)o2)n1	14	94*	44	1	19	108
CCOc1ccc(-c2nc(CSCC(=O)NCCN3CCOCC3)c(C)o2)cc1	5	99*	-3	10	-14	98
CC1CCN(S(=O)(=O)c2ccc(C(=O)Nc3sccc3C(N)=O)cc2)CC1	12	9	-15	16	16	100
C=CCn1c(=O)c(C(=O)Nc2ccccc2OC)c(O)c2ccccc21	·	·	·	·	15	·
O=C(CSC1=NCCN1)NC1CCCCCC1	11	5	12	-5	8	94
O=C(c1ccccc1)c1ccc(C(=O)N2CCN(c3ccccc3O)CC2)cc1	·	·	·	·	·	99
COc1ccc([C@@H]2CC(=O)c3c(O)cc(O[C@@H]4O[C@H](CO[C@@H]5O[C@@H](C)[C@H](O)[C@@H](O)[C@H]5O)[C@@H](O)[C@H](O)[C@H]4O)cc3O2)cc1O	8	43	0	7	22	105
CCOc1ccc(NC(=O)CSc2nccn(-c3ccc4c(c3)OCCO4)c2=O)cc1	14	98*	0	9	·	98
O=C(c1ccco1)N1CCN(C(=O)c2cccc3c2C(=O)N(Cc2cccnc2)C3)CC1	9	4	1	7	36*	96
O=C(O)CC1Sc2nnc(COc3ccc(Cl)cc3)n2N=C1c1ccccc1 (stereo not given)	-11	-3	-2	-5	6	103
CS(=O)(=O)n1nc(OC(=O)c2cccs2)cc1N	-7	89*	8	-6	3	106
CC(/C=C/c1ccc(N(C)C)cc1)=N\N=C(/N)SC1CC(=O)N(c2ccc(C(=O)O)cc2)C1=O (stereo not given)	16	100*	-5	5	22	119
COc1cc(-c2csc(CCn3nc(C)cc3C)n2)cc(OC)c1OC	32	99*	31	-7	12	98
O=C1c2ccccc2C(Nc2ccccc2)N1c1cccnc1 (stereo not given)	4	-17	-5	-6	-9	99
O=c1[nH]n(-c2ccc(Cl)cc2)c2ncccc12	3	99*	23	-5	12	·
COc1cc(NS(=O)(=O)c2ccc(Nc3nc(-c4ccccc4)cs3)cc2)nc(OC)n1	·	96*	-9	2	3	98
COc1cccc(S(=O)(=O)N(C)C[C@H]2OCc3cnnn3CCCC(=O)N([C@H](C)CO)C[C@H]2C)c1	·	·	·	·	·	107
Fc1ccc(Br)cc1C1C=C(c2ccc(Br)cc2)Nc2ncnn21 (stereo not given)	9	90*	5	10	-17	122
COc1ccc([N+](=O)[O-])cc1NC(=O)CSCc1ccccc1	24	-9	-7	0	16	106
COc1cc(/C=C/C(=O)NC(=O)c2ccccc2O)ccc1OC(C)=O	12	·	11	5	25	101
COc1cccc(NC(=O)C2CCN(C(=O)NC3CCCCC3)CC2)c1	3	0	15	-10	25	96
CCOCCc1nnc(NC(=O)CCS(=O)(=O)c2ccccc2)s1	14	-2	-3	14	13	106
CC1(C)C2CC[C@]3(C)C(CC=C4[C@@H]5C[C@@](C)(CO)[C@@H](O)C[C@]56C[C@@H](OC6=O)[C@]43C)[C@@]2(C)CC[C@@H]1O (stereo not given in full)	36	-7	-4	2	·	103
SMILES	NALP3 yeast inh	ALR H2O2 inh	Arrestin-AP2 inh	PolyA inhibitor	NALP1 inh	Pemphigus Ab inh
COc1ccc(-n2c(=S)[nH]c3c(oc4ccccc43)c2=O)cc1	3	93*	7	12	23	105
COc1ccc(CSc2nc(C)cc(=O)[nH]2)cc1Br	15	98*	25	16	28	102
CC1CC(C)CN(C(=O)C2CCCN(S(=O)(=O)c3cnc[nH]3)C2)C1 (stereo not given)	-1	-7	3	-6	·	84
CC(=O)NC(=S)Nc1sc2c(c1C(N)=O)CCC(C)C2 (stereo not given)	30	89*	·	14	-1	87
COc1cc(/C=N/NC(=O)CCOc2ccccc2C)cc(Br)c1O	14	97*	17	-9	-17	102
CCC(Oc1ccccc1)C(=O)Nc1ncc([N+](=O)[O-])s1 (stereo not given)	21	97*	9	-22	-12	97
CN1C(=O)C2C(c3ccc(N(C)C)cc3)=NN(Cc3ccccc3)C2C1=O (stereo not given)	26	99*	45	-6	-18	·
O=C(c1ccc(NC(=O)C(c2ccccc2)c2ccccc2)cc1)c1ccc(C(=O)O)c(C(=O)O)c1	12	94*	-11	24	16	116
CC(OC(=O)c1cc2sccc2n1C)C(=O)NCc1ccc(F)cc1 (stereo not given)	7	·	22	0	28	99
CCCN(CCC)c1ccc(/C=N/NC(=O)CN2CCOCC2)cc1	1	99*	7	1	2	97
O=S(=O)(NC1=NCCCCC1)c1ccc2sc(NS(=O)(=O)c3ccc4ccccc4c3)nc2c1	5	87*	5	-9	·	89
CCc1ccc(CN(C)CCc2ccccn2)cc1	-7	2	6	0	19	·
Cc1ccc(OCCNC(=O)c2ccccc2F)cc1	30	-1	3	2	42	109
O=C(Nc1ccncc1)Nc1ccc(Cl)cc1Cl	23	-7	32	5	30*	·
O=C(O)Cc1ccc(NC(=O)Nc2ccc(Br)cc2)cc1	3	-3	-4	13	32*	102
COc1ccccc1C(=O)Nc1c2c(nn1-c1cccc(C)c1C)CS(=O)(=O)C2	1	·	43	14	15	32*
COc1ccc(-c2cc3cc(-c4cc(OC)c(OC)c(OC)c4)ccc3o2)cc1	7	-3	2	·	·	101
CCC(NC(=O)c1cncc(Br)c1)c1ccccc1 (stereo not given)	7	19	6	-4	·	107
CCC12CN(S(=O)(=O)c3ccc(C)cc3)CC(CC)(CN(S(=O)(=O)c3ccc(C)cc3)C1)C2=O	12	-1	-12	-8	42*	100
CCCn1c(N)c(C(=O)CSc2nnc(-c3cccs3)n2C2CC2)c(=O)[nH]c1=O	-1	·	-9	·	·	97
O=C(NC1CCCCC1)c1cccc(NC(=O)c2ccccc2Cl)c1	·	·	·	·	·	93
COc1ccc(N2CCN(C(=O)c3ccc4c(c3)OCO4)CC2)cc1	-17	84*	27	-6	19	106
CCN1C(=S)SC(=O)C1=C1C=C(C)N(CCOC)C(C)=C1	·	·	·	·	15	·
O=C(CCN1C(=O)/C(=C/c2cccs2)SC1=S)Nc1ccc(O)cc1	29	-21	-1	-12	14	107
CCc1ccc(NC(=O)CSc2ccc(-c3ccco3)nn2)cc1	41	98*	12	-9	-1	102

Screening data from PubChem.
